“And” between values parts separate entries of the source, which are not always exact repeats. Identical values can stand only once. Like-named read-outs stand apart in the source and are kept apart here.
Columns and labels:
[1] = test system: TNF-α; assay: Suppression of LPS-induced TNF-α production in RAW 264.7 cells; assay type: cell-based, murine; conditions: BSA 0.6 mM; for effect on TNF-α: LPS 1 μg/mL
In short: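 RAW 264.7 murine macrophages with added BSA (0.6 mM) and test compound, kept either illuminated or dark. Plates were then treated with LPS (1 μg/mL final) for 1 h. TNF-α in each well's supernatant was measured by commercial ELISA. Means ± SEM from three independent experiments. Two-way ANOVA with Tukey post hoc tests against the LPS control and illuminated versus dark.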

[2] = test system: RAW 264.7 murine macrophage cells; assay: MTT cytotoxicity in RAW 264.7 cells with added BSA; assay type: cell-based
In short: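 MTT viability assay in murine RAW 264.7 macrophages with added bovine serum albumin. Test compounds were screened under both non-illuminated and illuminated conditions.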

[3] = test system: HUVECs; assay: MTT cytotoxicity in normal human cells; assay type: cell-based; conditions: up to 100 μM
[4] = molecular target: T1, bovine serum albumin (Bos taurus, UniProt P02769); assay: Bovine serum albumin binding by tryptophan fluorescence quenching
T1 sequence (P02769 25-607): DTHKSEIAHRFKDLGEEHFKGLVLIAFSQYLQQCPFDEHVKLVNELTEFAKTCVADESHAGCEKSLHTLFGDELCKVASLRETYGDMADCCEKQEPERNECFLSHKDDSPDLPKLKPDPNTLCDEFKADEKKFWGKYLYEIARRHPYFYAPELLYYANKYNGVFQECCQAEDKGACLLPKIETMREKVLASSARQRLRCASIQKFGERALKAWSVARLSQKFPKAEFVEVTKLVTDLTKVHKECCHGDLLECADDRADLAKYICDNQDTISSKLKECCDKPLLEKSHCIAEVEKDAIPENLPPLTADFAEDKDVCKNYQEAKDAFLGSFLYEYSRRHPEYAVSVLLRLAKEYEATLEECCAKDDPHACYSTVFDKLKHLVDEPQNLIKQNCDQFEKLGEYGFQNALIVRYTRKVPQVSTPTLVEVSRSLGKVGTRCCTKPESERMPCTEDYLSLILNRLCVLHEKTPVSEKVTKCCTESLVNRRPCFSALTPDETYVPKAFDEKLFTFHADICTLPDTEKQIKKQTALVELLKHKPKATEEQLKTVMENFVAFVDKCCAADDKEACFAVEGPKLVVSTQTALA

[5] = test system: A549 cells; assay: MTT toxicity in A549 cells with added BSA; assay type: cell-based, human; conditions: BSA 0.6 mM
In short: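 MTT viability assay in human A549 alveolar adenocarcinoma cells with added BSA (0.6 mM). Test compounds were tested under non-illuminated and illuminated conditions. Percent viability was plotted against concentration. IC50 was fitted by four-parameter nonlinear regression, only where viability fell by at least 50%.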

[6] = test system: TNF-α; conditions: RAW 264.7 murine macrophages; cited from earlier work
[7] = molecular target: T1, bovine serum albumin; conditions: 22 °C, cited from earlier work
[8] = read-out: IC50 RAW 264.7, non-illuminated
[9] = read-out: IC50 A549, non-illuminated

3-hydroxybenzo[g]quinolone [Compound 1]
TNF-α level ([1]; 80 nM, illuminated (blue LED array, 1 hr), LPS 1 μg/mL 1 h): almost completely suppressed | effect on TNF-α ([1]; non-illuminated): dose-dependent decrease | IC50 [2, 8]: 40.2 ± 1.44 µM | cell viability [3]: greater than 50% | KSV (binding constant with BSA) ([4]; 22 °C, 4% DMSO:Tris buffer pH 7.4, 0.1 M NaCl): 2.9e+06 M⁻¹ | Ka (ibuprofen) ([4]; 22 °C, in the presence of ibuprofen (Site II)): 980000 M⁻¹ | Ka (warfarin) ([4]; 22 °C, in the presence of warfarin (Site I)): 610000 M⁻¹ | fold stronger binding to BSA than Flav-1 ([4]; relative to Flav-1): approximately 900 fold | IC50 [5, 9]: > 100 µM

NCC(=O)O.[C-]#[O+].[C-]#[O+].[C-]#[O+].[Cl][Ru] [CORM-3]
concentration at which effects on TNF-α expression start [6]: 10 µM

O=C(Nc1cc2ccccc2cc1C(=O)O)c1ccccc1 [Compound 3, 3-(benzoylamino)-2-naphthalenecarboxylic acid]
effect on TNF-α ([1]; illuminated): lack of any effect | IC50 ([2]; Mus musculus, RAW264.7, read-out: IC50 RAW 264.7, non-illuminated): > 100 µM | IC50 [2, 8]: > 100 µM | IC50 ([5]; Homo sapiens, A549, read-out: IC50 A549, non-illuminated): > 100 µM | IC50 [5, 9]: > 100 µM | IC50 A549 (illuminated) ([5]; visible light illumination (in situ CO release)): non-toxic

O=c1c(O)c(-c2ccccc2)oc2cc3ccccc3cc12 [Flav-1, 3-hydroxybenzo[g]flavone, reference compound]
IC50 RAW 264.7 ([2]; non-illuminated): nontoxic | IC50 [2, 8]: > 100 µM | cell viability [3]: greater than 50% | Ka (ibuprofen) ([7]; in the presence of ibuprofen): 2600 M⁻¹ | Ka (warfarin) ([7]; in the presence of warfarin): 360 M⁻¹ | IC50 [5, 9]: 82 µM and 81.9 µM

BSA-Ru(CO)2 conjugate: adduct formed by albumin binding of CORM-3
concentration at which effects on TNF-α expression start [6]: 4.5 µM

From PMC6336391 (Journal of the American Chemical Society, 2018)
